This note sets out measurements from ChEMBL document CHEMBL1799933, “Discovery of a selective allosteric M1 receptor modulator with suitable development properties based on a quinolizidinone carboxylic acid scaffold” (J Med Chem, 2011).

What is called logP is a log measure of how a compound divides between an organic and an aqueous phase.

Series [1] is described as follows: Clearance in rat at 3 mg/kg, po and 1 mg/kg, iv. To be noted: in vivo. It counts as ADME, organism-based. Put shortly:
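Rats (n = 2) dosed orally at 3 mg/kg and IV at 1 mg/kg. Interanimal variability under 20% for all values.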

Series [2] concerns Brain. In words: Drug level Sprague-Dawley rat brain at 10 mg/kg, po. Set-up: dose 10 mg/kg, route oral. It counts as ADME, organism-based. To be noted: in vivo, read-out: Drug uptake. Put shortly:
(§1)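 Rats dosed orally at 10 mpk. Plasma, brain and CSF sampled at 2 h and concentrations determined by bioanalysis.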

The nature of series [3]: Ratio of drug level in cerebrospinal fluid to fraction unbound level in plasma of Sprague-Dawley rat at 10 mg/kg, po. It counts as ADME, organism-based. Set-up: dose 10 mg/kg, route oral. To be noted: in vivo.
Series [4] in a line: Clearance in dog at 3 mg/kg, po and 1 mg/kg, iv. It counts as ADME, organism-based, Canis lupus familiaris. To be noted: in vivo. A digest of the protocol: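 Dog PK, n = 2 animals. Given orally at 3 mg/kg and intravenously at 1 mg/kg. Interanimal variability under 20% for all values.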
For series [5], the target named is T1, Muscarinic acetylcholine receptor M1 (Rattus norvegicus) (UniProt P08482).
T1 sequence (whole entry): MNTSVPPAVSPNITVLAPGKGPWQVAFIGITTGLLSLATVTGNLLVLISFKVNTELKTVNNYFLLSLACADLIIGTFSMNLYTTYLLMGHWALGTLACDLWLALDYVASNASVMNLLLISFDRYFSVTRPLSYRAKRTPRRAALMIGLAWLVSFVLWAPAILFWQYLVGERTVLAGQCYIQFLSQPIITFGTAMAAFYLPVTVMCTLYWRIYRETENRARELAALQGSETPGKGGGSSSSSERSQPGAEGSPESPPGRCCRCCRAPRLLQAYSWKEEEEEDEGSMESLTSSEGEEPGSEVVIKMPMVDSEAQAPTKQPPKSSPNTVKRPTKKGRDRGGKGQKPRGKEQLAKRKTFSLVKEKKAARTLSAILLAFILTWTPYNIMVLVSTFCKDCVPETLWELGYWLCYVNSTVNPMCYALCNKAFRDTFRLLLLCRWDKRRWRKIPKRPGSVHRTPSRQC
In words: Agonist activity at rat muscarinic M1 receptor expressed in CHOK1 cells assessed as potentiation of acetylcholine-induced calcium mobilization preincubated for 4 mins measured after 1 hr by FLIPR assay. It counts as functional, cell-based. To be noted: CHO-K1. Put shortly:
(§2)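 CHO-NFAT cells expressing the named muscarinic receptor (human M1–M4; rhesus, dog or rat M1 in CHO-K1) were plated at 25,000 cells/well and grown overnight at 37 °C, 6% CO2. Cells were loaded with 1 μM Fluo-4AM for 1 h, washed, and preincubated 4 min with serially diluted compound (final DMSO 0.67%). They were then stimulated 4 min with an EC20 of ACh, and Ca2+ flux was read by FLIPR384.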
Background: Calcium assays in cells follow changes in intracellular calcium, usually with a dye or a luminescent sensor.

Series [6] is described as follows: Metabolic stability in rat NADPH-fortified hepatic microsomes assessed as oxidative metabolism. It counts as ADME, Liver. A digest of the protocol: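 Compound incubated with NADPH-fortified hepatic microsomes from rat, dog, monkey or human. Oxidative metabolism monitored.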
The target of series [7] is T2, Muscarinic acetylcholine receptor M2 (Homo sapiens) (UniProt P08172).
T2 sequence (whole entry): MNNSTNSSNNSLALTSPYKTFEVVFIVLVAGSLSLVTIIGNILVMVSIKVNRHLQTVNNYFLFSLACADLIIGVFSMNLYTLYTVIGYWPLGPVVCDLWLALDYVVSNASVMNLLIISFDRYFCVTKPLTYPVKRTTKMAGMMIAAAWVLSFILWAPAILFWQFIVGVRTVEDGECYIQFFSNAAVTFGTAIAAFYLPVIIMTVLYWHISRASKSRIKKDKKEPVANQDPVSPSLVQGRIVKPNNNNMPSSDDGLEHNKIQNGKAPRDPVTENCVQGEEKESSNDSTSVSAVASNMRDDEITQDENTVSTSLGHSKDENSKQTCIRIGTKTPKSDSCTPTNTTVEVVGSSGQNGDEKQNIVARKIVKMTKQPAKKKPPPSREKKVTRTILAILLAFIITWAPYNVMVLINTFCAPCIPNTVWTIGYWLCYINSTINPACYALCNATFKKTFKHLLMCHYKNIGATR
In words: Agonist activity at human muscarinic M2 receptor expressed in CHONFAT cells assessed as increase in acetylcholine-induced calcium mobilization at 10 uM preincubated for 4 mins measured after 1 hr by FLIPR assay. The series is classed as functional, cell-based. A digest of the protocol:
as §2

Series [8] in a line: Lipophilicity, log P of the compound. The series is classed as physicochemical. To be noted: octanol/water.
The subject of series [9] is Plasma. Put plainly: Drug level in Sprague-Dawley rat plasma at 10 mg/kg, po. It counts as ADME, organism-based. Set-up: dose 10 mg/kg, route oral. As to conditions: in vivo. A digest of the protocol:
as §1

Calls of active or inactive are those of the source. The calls are words filed in the database; no cut-off is given here.

For the molecule `N#CC1(c2ccccn2)CCN(Cc2cc(C(=O)O)c(=O)n3ccccc23)CC1` [MSD-M1PAM], the clearance in series [1] was 13.5 mL/min/kg; in [4] it was 7.4 mL/min/kg. Besides, the concentration in series [2] amounted to 306 nM; in [9], 1480 nM. For the same molecule, in series [3], the Ratio is listed as 0.3. For the same molecule, the IP in series [5] was determined as 89 nM. The Stability result in series [6] is listed as “Stable”. Moreover, in [7], the outcome was inactive. Besides, the lipophilicity (logP) in series [8] was 0.15.
